Calls of active or inactive are those of the source. No cut-off for these calls is given here.
Experiments:
[1] = molecular target: T1, Neutrophil elastase (Homo sapiens) (UniProt P08246); experiment: Inhibition of human neutrophil elastase using N-methylsuccinyl-Ala-Ala-Pro-Val-7-amino-4-methyl-coumarin as substrate at < 55 uM measured every 30 secs for 10 mins by fluorescence microplate reader
T1 sequence (whole entry): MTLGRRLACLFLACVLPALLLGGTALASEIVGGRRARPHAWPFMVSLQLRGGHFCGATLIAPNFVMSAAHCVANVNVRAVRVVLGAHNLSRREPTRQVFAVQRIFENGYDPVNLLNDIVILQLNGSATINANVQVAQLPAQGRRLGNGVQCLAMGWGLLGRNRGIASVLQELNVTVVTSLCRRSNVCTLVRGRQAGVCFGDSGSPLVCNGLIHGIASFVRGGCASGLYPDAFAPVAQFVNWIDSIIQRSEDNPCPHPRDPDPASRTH
In short: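 20 mU/mL HNE in 200 mM Tris–HCl pH 7.5, 0.01% BSA, 0.05% Tween-20, 1% DMSO final, added to compound dilutions. Reaction started with 25 µM substrate, read every 30 s for 10 min at 25 °C (ex 355/em 460 nm). IC50 from % inhibition vs log concentration, at least six points; mean of ≥3 independent experiments.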

[2] = Inhibition of human pancreatic chymotrypsin using Suc-Ala-Ala-Pro-Phe-7-amino-4-methylcoumarin as substrate by spectrophotometric analysis
In short: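 30 nM chymotrypsin in 0.05 M Tris–HCl pH 8.0 with 100 µM substrate, 25 °C. Fluorescence read at ex 355/em 460 nm. IC50 from % inhibition vs log concentration, at least six points; mean of ≥3 experiments.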

[3] = molecular target: Urokinase-type plasminogen activator (Homo sapiens, UniProt P00749); experiment: Inhibition of human urine urokinase using benzyloxycarbonyl-Gly-Gly-Arg-7-amino-4-methylcoumarin as substrate by spectrophotometric analysis
In short: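 30 U/mL urokinase in 0.1 M Tris–HCl pH 8.0 with 30 µM substrate, 25 °C. Fluorescence read at ex 355/em 460 nm. IC50 from % inhibition vs log concentration, at least six points; mean of ≥3 experiments.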

[4] = molecular target: Prothrombin (Homo sapiens, UniProt P00734); experiment: Inhibition of human plasma thrombin benzoyl-Phe-Val-Arg-7-amino-4-methylcoumarin as substrate by spectrophotometric analysis
In short: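 Fluorescence read at ex 355/em 460 nm. IC50 from % inhibition vs log concentration, at least six points; mean of ≥3 experiments.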

[5] = molecular target: T1, Neutrophil elastase (Homo sapiens); experiment: Inhibition of human neutrophil elastase assessed as cleavage of substrate N-methylsuccinyl-Ala-Ala-Pro-Val-7-amino-4-methyl-coumarin at 600 nM after 5 hrs by fluorescence microplate reader
In short: (§1)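 HNE incubated with compound at 600 nM; substrate cleavage followed fluorimetrically for the first 180 min and out to 10 h, with a vehicle control. More fluorogenic substrate added after the 10 h incubation to test residual enzyme activity.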

[6] = molecular target: T2, Neutrophil elastase (Homo sapiens, UniProt P08246); experiment: Inhibition of human neutrophil elastase using N-methylsuccinyl-Ala-Ala-Pro-Val-7-amino-4-methyl-coumarin as substrate measured every 30 secs for 10 mins by fluorescence microplate reader
T2 sequence (P08246 whole entry): T1 sequence (whole entry)

[7] = molecular target: T1, Neutrophil elastase (Homo sapiens); experiment: Inhibition of human neutrophil elastase assessed as cleavage of substrate N-methylsuccinyl-Ala-Ala-Pro-Val-7-amino-4-methyl-coumarin at 600 nM after 10 hrs by fluorescence microplate reader; in short: as §1
[8] = molecular target: T1, Neutrophil elastase (Homo sapiens); experiment: Inhibition of human neutrophil elastase assessed as cleavage of substrate N-methylsuccinyl-Ala-Ala-Pro-Val-7-amino-4-methyl-coumarin at 600 nM measured upto 120 mins by fluorescence microplate reader
[9] = molecular target: T1, Neutrophil elastase (Homo sapiens); experiment: Inhibition of human neutrophil elastase assessed as cleavage of substrate N-methylsuccinyl-Ala-Ala-Pro-Val-7-amino-4-methyl-coumarin at 600 nM measured upto 90 mins by fluorescence microplate reader; in short: as §1
[10] = molecular target: T1, Neutrophil elastase (Homo sapiens); experiment: Competitive inhibition of human neutrophil elastase assessed as hydrolysis of fluorogenic substrate N-methylsuccinyl-Ala-Ala-Pro-Val-7-amino-4-methyl-coumarin by Lineweaver-Burk plot analysis
In short: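 HNE kinetics with inhibitor at 0 and 40 nM over varied substrate concentrations; double-reciprocal Lineweaver–Burk plot, representative of three independent experiments.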

[11] = Stability of the compound in aqueous buffer pH 7.3 assessed as hydrolysis of the compound after 10 hrs by spectrophotometric analysis; format: physicochemical; settings: pH 7.3, 10 h
In short: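 Compound at 20 µM in 0.05 M phosphate buffer pH 7.3, 25 °C. Absorbance spectra (230–330 nm) scanned repeatedly over time to follow spontaneous hydrolysis; scans representative of two independent experiments.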

Structure (SMILES): COC(=O)c1nn(C(=O)c2cccc(N)c2)c2ccccc12
- inhibition [1]: inactive

Structure (SMILES): CCOC(=O)c1nn(C(=O)Nc2ccc(Cl)cc2)c2ccccc12
- inhibition [1]: inactive

Structure (SMILES): O=C(O)c1nn(C(=O)c2ccccc2)c2ccccc12
- inhibition [1]: inactive

Structure (SMILES): O=C(Nc1ccccc1)c1nn(-c2ccc(Cl)cc2)c2ccccc12
- inhibition [1]: inactive

Structure (SMILES): Cc1ccc(S(=O)(=O)n2nc(C(=O)Nc3ccccc3)c3ccccc32)cc1
- inhibition [1]: inactive

Structure (SMILES): CCOC(=O)c1nn(C(=O)c2ccncc2)c2ccccc12
- inhibition [1]: inactive

Structure (SMILES): O=C(Nc1ccccc1)c1nn(Cc2ccc(Cl)cc2)c2ccccc12
- inhibition [1]: inactive

Structure (SMILES): O=C(Nc1ccccc1)c1nn(C(=O)c2ccccc2Cl)c2ccccc12
- inhibition [1]: inactive

Structure (SMILES): CCOC(=O)c1nn(C(=O)c2cc(OC)c(OC)c(OC)c2)c2ccccc12
- inhibition [1]: inactive

Structure (SMILES): O=C(Nc1ccccc1)c1nn(C(=O)c2ccncc2)c2ccccc12
- inhibition [1]: inactive

Structure (SMILES): CCOC(=O)c1nn(C(=O)c2cccc(C(F)(F)F)c2)c2ccccc12
- inhibition [1]: inactive

Structure (SMILES): O=C(OCC(F)(F)F)c1nn(C(=O)c2ccccc2)c2ccccc12
- IC50 [2]: 2.9 nM
- IC50 [3]: 10 µM
- IC50 [4]: 6.7 µM
- inhibition [5]: 50%
- IC50 [6]: 260 nM
- inhibition [7]: inactive
- inhibition [8]: Active

Structure (SMILES): CCCC(=O)n1nc(C(=O)OCC)c2ccccc21
- IC50 [2]: 430 nM
- IC50 [3]: 14 µM
- IC50 [4]: 5.2 µM
- inhibition [5]: inactive
- IC50 [6]: 180 nM
- inhibition [7]: inactive
- inhibition [9]: Active

Structure (SMILES): CCOC(=O)c1nn(CC(=O)c2ccccc2)c2ccccc12
- inhibition [1]: inactive

Structure (SMILES): CCOC(=O)c1nn(C(=O)Nc2cccc(OC)c2)c2ccccc12
- inhibition [1]: inactive

Structure (SMILES): COC(=O)c1nn(C(=O)c2cccc(C)c2)c2ccccc12
- IC50 [2]: 30 nM
- IC50 [3]: 0.87 µM
- IC50 [4]: 5.1 µM
- IC50 [6]: 130 nM
- inhibition [7]: inactive
- inhibition [10]: Active
- inhibition [8]: Active

Structure (SMILES): CCOC(=O)c1nn(C(=O)c2ccc([N+](=O)[O-])cc2)c2ccccc12
- inhibition [1]: inactive

Structure (SMILES): CC(C)OC(=O)c1nn(C(=O)c2ccccc2)c2ccccc12
- IC50 [2]: 47 nM
- IC50 [3]: 6.3 µM
- IC50 [4]: 7.8 µM
- inhibition [5]: 50%
- IC50 [6]: 240 nM
- inhibition [7]: inactive
- inhibition [8]: Active

Structure (SMILES): O=C(Nc1ccccc1)c1nn(S(=O)(=O)c2ccc(Cl)cc2)c2ccccc12
- inhibition [1]: inactive

Structure (SMILES): CCOC(=O)c1nn(C(=O)c2cccc3ccccc23)c2ccccc12
- inhibition [1]: inactive

Structure (SMILES): CCOC(=O)c1nn(C(=O)c2ccccc2Cl)c2ccccc12
- inhibition [1]: inactive

Structure (SMILES): COC(=O)c1nn(C(=O)c2ccsc2)c2ccccc12
- IC50 [2]: 260 nM
- IC50 [3]: 12 µM
- inhibition [5]: 50%
- IC50 [6]: 310 nM
- inhibition [7]: inactive
- inhibition [8]: Active

Structure (SMILES): O=C(Nc1ccccc1)c1nn(C(=O)c2ccc([N+](=O)[O-])cc2)c2ccccc12
- inhibition [1]: inactive

Structure (SMILES): COc1cccc(C(=O)n2nc(C)c3ccccc32)c1
- inhibition [1]: inactive

Structure (SMILES): COC(=O)c1nn(C(=O)c2ccccc2)c2ccccc12
- IC50 [2]: 81 nM
- Stability [11]: Unstable
- IC50 [3]: 1.2 µM
- IC50 [4]: 14 µM
- inhibition [5]: 50%
- IC50 [6]: 89 nM
- inhibition [7]: inactive
- inhibition [10]: Active
- inhibition [8]: Active

Structure (SMILES): CCOC(=O)c1nn(C(=O)c2cccc([N+](=O)[O-])c2)c2ccccc12
- inhibition [1]: inactive

Structure (SMILES): CCOC(=O)c1nn(C(=O)C2CCCCC2)c2ccccc12
- inhibition [1]: inactive
